Laboratory results reported in ChEMBL document CHEMBL1152541, “Staurosporine tethered peptide ligands that target cAMP-dependent protein kinase (PKA): optimization and selectivity profiling” (Bioorg Med Chem, 2009).
*1 amine or outer side, *2 acyl side, *3 side chain or, on linkers, in order; H or OH if unused. Where a SMILES comes first, the peptide text is derived from it. Bridges are numbered along the chain shown (N, C = ends). [ ]: non-standard residue; d: D form. The star is where a group is joined. Staurosporine = CO[C@@H]1[C@H](N(C)*)C[C@H]2O[C@]1(C)n1c3ccccc3c3c4c(c5c6ccccc6n2c5c31)C(=O)NC4; Suc = O=C(CCC(=O)[*:2])[*:1]; Dap = NC[C@H](N)C(=O)O; βAla = NCCC(=O)O

Tests used:
[1] = molecular target: Cyclin-dependent kinase 2 (Homo sapiens) (UniProt P24941); assay: Ratio of compound to staurosporine binding affinity to human CDK2 in presence of DTT
[2] = molecular target: Ribosomal protein S6 kinase alpha-3 (Homo sapiens) (UniProt P51812); assay: Binding affinity to human RPS6KA3 kinase domain 1 at 500 nM by cell-based competition binding assay relative to control in presence of DTT
Chain of Ribosomal protein S6 kinase alpha-3 (Homo sapiens) (P51812 whole entry, the tested form may be a part): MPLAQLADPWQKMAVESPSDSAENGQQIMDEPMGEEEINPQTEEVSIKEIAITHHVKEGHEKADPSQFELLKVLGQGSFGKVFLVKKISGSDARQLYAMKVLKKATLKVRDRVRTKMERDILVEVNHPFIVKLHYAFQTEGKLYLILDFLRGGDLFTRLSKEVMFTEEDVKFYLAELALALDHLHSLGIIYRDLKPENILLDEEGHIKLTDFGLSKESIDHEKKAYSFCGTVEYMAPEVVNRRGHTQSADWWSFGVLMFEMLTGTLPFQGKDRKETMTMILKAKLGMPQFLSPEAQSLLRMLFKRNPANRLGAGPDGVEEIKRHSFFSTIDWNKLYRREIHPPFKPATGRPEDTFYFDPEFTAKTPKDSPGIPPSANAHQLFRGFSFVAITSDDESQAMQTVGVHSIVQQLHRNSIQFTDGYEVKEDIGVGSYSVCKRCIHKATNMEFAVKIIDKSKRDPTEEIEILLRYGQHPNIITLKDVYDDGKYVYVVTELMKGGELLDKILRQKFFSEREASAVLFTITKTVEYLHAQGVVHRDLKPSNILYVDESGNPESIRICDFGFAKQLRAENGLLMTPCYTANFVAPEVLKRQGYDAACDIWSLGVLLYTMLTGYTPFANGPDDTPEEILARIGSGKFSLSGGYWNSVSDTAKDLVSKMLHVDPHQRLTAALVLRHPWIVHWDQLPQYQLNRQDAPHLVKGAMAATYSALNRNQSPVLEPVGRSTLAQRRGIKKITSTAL

[3] = system: Tyrosine-protein kinase ABL1 (Homo sapiens), P00519 [E255K]; assay: Binding affinity to human ABL1 E255K mutant at 500 nM by cell-based competition binding assay relative to control in presence of DTT
How it was run: (§1)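 Kinase binding profiling ran on a commercial (Ambit) competitive binding screen against a panel of 90 kinases. The screen used reducing conditions with 7.5 mM DTT. To withstand the DTT, the bivalent ligand was tested as its amide isostere, with the disulfide replaced. A staurosporine derivative carrying a 3 β-alanine linker was run as the reference compound.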

[4] = molecular target: Ephrin type-A receptor 2 (Homo sapiens) (UniProt P29317); assay: Binding affinity to human EPHA2 at 500 nM by cell-based competition binding assay relative to control in presence of DTT
Chain of Ephrin type-A receptor 2 (Homo sapiens) (P29317 whole entry): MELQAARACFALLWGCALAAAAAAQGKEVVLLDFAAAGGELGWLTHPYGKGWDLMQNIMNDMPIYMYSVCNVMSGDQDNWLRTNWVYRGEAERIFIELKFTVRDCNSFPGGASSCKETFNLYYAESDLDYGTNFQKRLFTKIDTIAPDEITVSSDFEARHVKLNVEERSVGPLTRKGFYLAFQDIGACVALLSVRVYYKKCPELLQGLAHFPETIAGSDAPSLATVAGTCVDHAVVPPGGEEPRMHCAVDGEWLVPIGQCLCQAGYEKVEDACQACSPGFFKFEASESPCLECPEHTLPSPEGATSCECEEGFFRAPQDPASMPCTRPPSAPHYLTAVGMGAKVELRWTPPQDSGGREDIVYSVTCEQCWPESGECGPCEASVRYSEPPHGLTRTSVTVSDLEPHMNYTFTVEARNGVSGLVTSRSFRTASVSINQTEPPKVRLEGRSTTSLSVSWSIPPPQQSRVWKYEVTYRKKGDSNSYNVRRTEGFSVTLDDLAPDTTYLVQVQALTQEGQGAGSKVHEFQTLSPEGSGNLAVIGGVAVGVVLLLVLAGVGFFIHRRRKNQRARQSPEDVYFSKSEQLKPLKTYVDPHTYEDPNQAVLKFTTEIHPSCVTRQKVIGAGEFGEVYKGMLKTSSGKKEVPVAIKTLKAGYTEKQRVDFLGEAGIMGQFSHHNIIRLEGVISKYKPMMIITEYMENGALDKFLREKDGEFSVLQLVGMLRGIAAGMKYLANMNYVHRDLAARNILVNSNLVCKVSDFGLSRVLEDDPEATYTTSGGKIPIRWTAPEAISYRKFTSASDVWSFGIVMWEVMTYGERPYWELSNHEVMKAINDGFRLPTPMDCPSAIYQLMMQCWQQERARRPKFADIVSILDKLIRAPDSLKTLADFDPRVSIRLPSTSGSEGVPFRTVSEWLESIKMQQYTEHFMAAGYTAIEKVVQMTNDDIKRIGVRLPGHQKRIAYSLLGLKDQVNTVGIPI
How it was run: (§2)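 Commercial (Ambit) competitive kinase-binding panel of 90 kinases measured the binding profile. Run under reducing conditions of 7.5 mM DTT. Binding is expressed relative to control.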

[5] = molecular target: Mitogen-activated protein kinase 10 (Homo sapiens) (UniProt P53779); assay: Binding affinity to human JNK3 at 200 nM by cell-based competition binding assay relative to control in presence of DTT
Chain of Mitogen-activated protein kinase 10 (Homo sapiens) (P53779 whole entry): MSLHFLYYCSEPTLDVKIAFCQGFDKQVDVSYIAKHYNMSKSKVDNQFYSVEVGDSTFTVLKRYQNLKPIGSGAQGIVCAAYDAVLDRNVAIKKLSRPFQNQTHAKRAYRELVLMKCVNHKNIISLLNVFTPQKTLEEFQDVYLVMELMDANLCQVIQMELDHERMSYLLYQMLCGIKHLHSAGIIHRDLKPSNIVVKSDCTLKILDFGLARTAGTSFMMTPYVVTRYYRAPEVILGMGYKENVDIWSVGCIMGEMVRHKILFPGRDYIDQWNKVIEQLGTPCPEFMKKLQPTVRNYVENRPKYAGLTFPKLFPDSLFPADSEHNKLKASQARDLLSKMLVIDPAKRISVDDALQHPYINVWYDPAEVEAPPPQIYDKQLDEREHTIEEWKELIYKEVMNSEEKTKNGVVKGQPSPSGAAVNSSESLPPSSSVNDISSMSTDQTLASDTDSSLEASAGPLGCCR
How it was run: (§3)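 Competition binding screen (Ambit) across a panel of 90 kinases, scoring test ligand displacement of each kinase's binding relative to control. The screen ran under reducing conditions with 7.5 mM DTT.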

[6] = molecular target: T1, NUAK family SNF1-like kinase 2 (Homo sapiens) (UniProt Q9H093); assay: Binding affinity to human SNARK at 200 nM by cell-based competition binding assay relative to control in presence of DTT
T1 sequence (whole entry): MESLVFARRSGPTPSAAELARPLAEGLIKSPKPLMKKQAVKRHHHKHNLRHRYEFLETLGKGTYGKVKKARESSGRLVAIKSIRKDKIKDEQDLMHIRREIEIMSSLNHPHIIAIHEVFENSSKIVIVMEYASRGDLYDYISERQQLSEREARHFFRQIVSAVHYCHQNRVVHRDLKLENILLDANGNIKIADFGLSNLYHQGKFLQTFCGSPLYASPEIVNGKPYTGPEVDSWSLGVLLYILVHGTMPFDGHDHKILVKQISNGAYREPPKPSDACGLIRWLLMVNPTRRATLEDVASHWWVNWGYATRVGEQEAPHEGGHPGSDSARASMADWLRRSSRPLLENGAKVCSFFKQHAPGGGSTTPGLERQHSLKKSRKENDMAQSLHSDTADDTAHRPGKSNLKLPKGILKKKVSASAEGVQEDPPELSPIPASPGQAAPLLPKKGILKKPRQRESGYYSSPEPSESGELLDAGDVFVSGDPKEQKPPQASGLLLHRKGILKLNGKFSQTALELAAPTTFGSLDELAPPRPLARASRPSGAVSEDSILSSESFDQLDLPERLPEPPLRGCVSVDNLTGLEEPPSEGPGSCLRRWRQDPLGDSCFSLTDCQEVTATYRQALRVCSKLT

[7] = molecular target: Serine/threonine-protein kinase PAK 1 (Homo sapiens) (UniProt Q13153); assay: Binding affinity to human PAK1 at 200 nM by cell-based competition binding assay relative to control in presence of DTT
[8] = molecular target: Serine/threonine-protein kinase PLK1 (Homo sapiens) (UniProt P53350); assay: Binding affinity to human PLK1 at 200 nM by cell-based competition binding assay relative to control in presence of DTT
Chain of Serine/threonine-protein kinase PLK1 (Homo sapiens) (P53350 whole entry): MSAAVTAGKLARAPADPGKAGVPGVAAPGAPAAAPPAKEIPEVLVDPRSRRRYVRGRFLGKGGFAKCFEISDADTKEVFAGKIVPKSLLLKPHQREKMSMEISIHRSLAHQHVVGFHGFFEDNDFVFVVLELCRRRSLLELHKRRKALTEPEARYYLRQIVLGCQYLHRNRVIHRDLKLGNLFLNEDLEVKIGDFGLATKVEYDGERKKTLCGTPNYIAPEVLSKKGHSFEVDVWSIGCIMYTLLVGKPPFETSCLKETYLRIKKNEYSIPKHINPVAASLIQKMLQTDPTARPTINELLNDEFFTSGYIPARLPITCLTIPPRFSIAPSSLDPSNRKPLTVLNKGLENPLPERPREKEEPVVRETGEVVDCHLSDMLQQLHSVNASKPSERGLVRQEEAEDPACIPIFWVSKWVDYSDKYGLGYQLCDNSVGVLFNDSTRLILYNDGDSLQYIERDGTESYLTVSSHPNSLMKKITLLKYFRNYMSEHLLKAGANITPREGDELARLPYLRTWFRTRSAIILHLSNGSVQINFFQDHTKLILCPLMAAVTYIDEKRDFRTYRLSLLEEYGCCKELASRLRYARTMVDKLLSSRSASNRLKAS

[9] = molecular target: Ephrin type-A receptor 2 (Homo sapiens) (UniProt P29317); assay: Binding affinity to human EPHA2 at 50 nM by cell-based competition binding assay relative to control in presence of DTT; how it was run: as §2
[10] = system: Mast/stem cell growth factor receptor Kit (Homo sapiens), P10721 [V559D,T670I]; assay: Binding affinity to human KIT V559D,T670I mutant at 50 nM by cell-based competition binding assay relative to control in presence of DTT; how it was run: as §3
Chain of Mast/stem cell growth factor receptor Kit (Homo sapiens), P10721 [V559D,T670I] (P10721 whole entry V559D/T670I): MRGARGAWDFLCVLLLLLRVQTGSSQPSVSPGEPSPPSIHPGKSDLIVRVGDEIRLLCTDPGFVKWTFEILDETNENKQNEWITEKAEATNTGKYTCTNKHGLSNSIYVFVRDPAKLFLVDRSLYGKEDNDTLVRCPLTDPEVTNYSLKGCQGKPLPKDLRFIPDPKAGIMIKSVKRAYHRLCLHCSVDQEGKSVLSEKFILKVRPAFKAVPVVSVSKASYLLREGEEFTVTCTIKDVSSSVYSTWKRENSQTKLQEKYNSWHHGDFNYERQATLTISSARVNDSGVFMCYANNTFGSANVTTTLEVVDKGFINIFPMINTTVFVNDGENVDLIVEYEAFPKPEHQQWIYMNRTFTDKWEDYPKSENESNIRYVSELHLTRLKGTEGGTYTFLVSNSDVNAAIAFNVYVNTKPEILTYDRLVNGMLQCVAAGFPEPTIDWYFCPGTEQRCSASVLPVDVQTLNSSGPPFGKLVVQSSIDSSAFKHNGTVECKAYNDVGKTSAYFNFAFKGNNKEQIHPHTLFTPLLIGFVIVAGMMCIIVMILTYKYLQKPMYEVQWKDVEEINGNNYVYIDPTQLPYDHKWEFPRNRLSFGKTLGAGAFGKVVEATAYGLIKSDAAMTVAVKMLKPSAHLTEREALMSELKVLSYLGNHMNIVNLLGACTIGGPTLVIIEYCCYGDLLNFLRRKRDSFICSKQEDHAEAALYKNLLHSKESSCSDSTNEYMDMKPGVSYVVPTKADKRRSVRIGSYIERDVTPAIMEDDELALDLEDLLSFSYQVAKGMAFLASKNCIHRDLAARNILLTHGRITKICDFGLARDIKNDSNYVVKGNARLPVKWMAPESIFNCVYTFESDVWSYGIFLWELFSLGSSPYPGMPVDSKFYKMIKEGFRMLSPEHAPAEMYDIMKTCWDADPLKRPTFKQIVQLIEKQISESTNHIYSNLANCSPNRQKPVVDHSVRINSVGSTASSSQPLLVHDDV

[11] = molecular target: RAC-beta serine/threonine-protein kinase (Homo sapiens) (UniProt P31751); assay: Binding affinity to human AKT2 at 50 nM by cell-based competition binding assay relative to control in presence of DTT; how it was run: as §1
Chain of RAC-beta serine/threonine-protein kinase (Homo sapiens) (P31751 whole entry): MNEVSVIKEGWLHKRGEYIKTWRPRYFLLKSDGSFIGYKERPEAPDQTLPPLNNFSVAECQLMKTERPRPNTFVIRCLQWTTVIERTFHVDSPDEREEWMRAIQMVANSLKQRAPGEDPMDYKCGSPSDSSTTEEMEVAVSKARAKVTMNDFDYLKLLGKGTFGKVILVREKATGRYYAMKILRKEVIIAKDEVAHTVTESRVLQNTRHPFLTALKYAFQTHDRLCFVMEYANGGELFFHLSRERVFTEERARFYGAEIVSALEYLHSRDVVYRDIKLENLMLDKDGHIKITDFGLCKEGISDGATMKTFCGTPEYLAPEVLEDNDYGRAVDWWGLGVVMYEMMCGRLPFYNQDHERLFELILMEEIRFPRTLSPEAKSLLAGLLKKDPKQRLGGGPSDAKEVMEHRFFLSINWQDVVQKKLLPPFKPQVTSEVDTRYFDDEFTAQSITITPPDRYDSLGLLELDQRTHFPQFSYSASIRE

[12] = molecular target: Mitogen-activated protein kinase 11 (Homo sapiens) (UniProt Q15759); assay: Binding affinity to human p38beta at 50 nM by cell-based competition binding assay relative to control in presence of DTT
Chain of Mitogen-activated protein kinase 11 (Homo sapiens) (Q15759 whole entry): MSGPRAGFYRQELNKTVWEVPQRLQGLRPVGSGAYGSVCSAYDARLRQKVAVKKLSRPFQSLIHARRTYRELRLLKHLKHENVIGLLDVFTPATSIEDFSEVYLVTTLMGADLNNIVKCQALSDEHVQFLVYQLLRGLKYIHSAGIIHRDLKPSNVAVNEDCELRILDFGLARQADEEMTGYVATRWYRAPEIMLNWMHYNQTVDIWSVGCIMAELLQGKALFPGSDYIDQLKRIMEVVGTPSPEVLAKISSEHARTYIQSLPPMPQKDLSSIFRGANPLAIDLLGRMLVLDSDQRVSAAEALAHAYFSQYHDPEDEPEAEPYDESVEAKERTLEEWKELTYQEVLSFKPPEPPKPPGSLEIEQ

[13] = molecular target: Mitogen-activated protein kinase 8 (Homo sapiens) (UniProt P45983); assay: Binding affinity to human JNK1 at 50 nM by cell-based competition binding assay relative to control in presence of DTT; how it was run: as §3
Chain of Mitogen-activated protein kinase 8 (Homo sapiens) (P45983 whole entry, canonical isoform): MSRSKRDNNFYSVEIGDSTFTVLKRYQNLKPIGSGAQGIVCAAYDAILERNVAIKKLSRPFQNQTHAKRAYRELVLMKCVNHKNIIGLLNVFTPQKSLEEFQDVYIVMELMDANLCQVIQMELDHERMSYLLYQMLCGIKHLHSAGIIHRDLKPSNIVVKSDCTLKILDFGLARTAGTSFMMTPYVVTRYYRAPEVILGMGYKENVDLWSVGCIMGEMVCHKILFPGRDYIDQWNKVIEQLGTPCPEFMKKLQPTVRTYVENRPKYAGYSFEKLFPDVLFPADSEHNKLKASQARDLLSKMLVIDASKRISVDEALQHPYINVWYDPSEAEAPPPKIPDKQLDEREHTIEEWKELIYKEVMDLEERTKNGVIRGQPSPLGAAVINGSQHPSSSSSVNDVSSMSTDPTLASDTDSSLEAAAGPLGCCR

[14] = molecular target: Phosphatidylinositol 4,5-bisphosphate 3-kinase catalytic subunit alpha isoform (Homo sapiens) (UniProt P42336); assay: Binding affinity to human PIK3Calpha at 50 nM by cell-based competition binding assay relative to control in presence of DTT
[15] = molecular target: Serine/threonine-protein kinase PAK 4 (Homo sapiens) (UniProt O96013); assay: Binding affinity to human PAK4 at 50 nM by cell-based competition binding assay relative to control in presence of DTT

For CO[C@@H]1[C@H](N(C)C(=O)CCC(=O)NCCC(=O)NCCC(=O)NCCC(N)=O)C[C@H]2O[C@]1(C)n1c3ccccc3c3c4c(c5c6ccccc6n2c5c31)C(=O)NC4, the Selectivity ratio [1] was 50, the Activity [2] was 44% and the Activity [3] was 92%. It also gave an Activity [4] of 80%.

CO[C@@H]1[C@H](N(C)C(=O)CCC(=O)NCCC(=O)NCCC(=O)NCCC(=O)NCCC(=O)NCCC(=O)NCCC(=O)NCCC(=O)N[C@H]2CSSC[C@@H](C(=O)NCC(N)=O)NC(=O)CNC(=O)[C@H](Cc3ccccc3)NC(=O)[C@H](C(C)C)NC(=O)[C@H](CCCNC(=N)N)NC(=O)[C@H](Cc3ccccc3)NC(=O)[C@H](C(C)C)NC2=O)C[C@H]2O[C@]1(C)n1c3ccccc3c3c4c(c5c6ccccc6n2c5c31)C(=O)NC4 ({Staurosporine-Suc-βAla-βAla-βAla-βAla-βAla-βAla-βAla}-CVFRVFGCG-NH2; disulfide 1-8) was tested, and the Activity [5] was 65%, the Activity [6] was 0.45% and the Activity [7] was 14%. For the same compound, the Activity [8] was 95%.

CO[C@@H]1[C@H](N(C)C(=O)CCC(=O)NCCC(=O)NCCC(=O)NCCC(=O)NCCC(=O)NCCC(=O)NCCC(=O)NCCC(=O)N[C@H]2CNC(=O)C[C@@H](C(N)=O)NC(=O)CNC(=O)[C@H](Cc3ccccc3)NC(=O)[C@H](C(C)C)NC(=O)[C@H](CCCNC(=N)N)NC(=O)[C@H](Cc3ccccc3)NC(=O)[C@H](C(C)C)NC2=O)C[C@H]2O[C@]1(C)n1c3ccccc3c3c4c(c5c6ccccc6n2c5c31)C(=O)NC4 ({Staurosporine-Suc-βAla-βAla-βAla-βAla-βAla-βAla-βAla}-[Dap]VFRVFGD-NH2; lactam 1-8) gave an Activity [9] of 99%, an Activity [10] of 59% and an Activity [11] of 100%. It also gave an Activity [12] of 100%, an Activity [13] of 100% and an Activity [14] of 100%. It also gave an Activity [15] of 90%.
